The text below walks through data of ChEMBL document CHEMBL2321648, “Structure-based discovery of pyrazolobenzothiazine derivatives as inhibitors of hepatitis C virus replication” (J Med Chem, 2013).

The nature of data set [1]: Cytotoxicity against human HuH5.2 cells by MTS assay. In kind it is cell-based, Huh-5-2. (Tetrazolium assays rely on reduction of a dye to a coloured formazan, in cell work by metabolically active cells.)
For data set [2], the system named is Hepatitis C virus. The data set is described as follows: Antiviral activity against Hepatitis C virus subtype 1b infected in human HuH5.2 cells assessed as inhibition of virus-induced cytopathic effect. The class given is functional, organism-based, Hepacivirus hominis. As to conditions: genotype 1b, Huh-5-2. In a few lines:
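Eight-step 1:2 dilution series, 72 h at 37 °C. Cells lysed and luciferase luminescence read, expressed as % of untreated controls. EC50 taken from the dose-response curve, means ± SD of at least three independent experiments.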
A general note: Cytopathic effects are the visible damage that an infection or toxin causes in cultured cells.

The test system of data set [3] is Hepatitis C virus. The data set is described as follows: Binding affinity to Hepatitis C virus (isolate Con1) NS5B […] by surface plasmon resonance analysis. The arrangement: species or system Hepacivirus hominis.
The test system of data set [4] is Hepatitis C virus. The data set is described as follows: Inhibition of N-terminal His-tagged recombinant Hepatitis C virus subtype 1b NS5B Cdelta21 RNA dependent RNA polymerase expressed in Escherichia coli at 50 uM by liquid scintillation counting analysis. Put shortly:
(§1)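 N-His-tagged NS5BCΔ21 (NIH1b), purified from E. coli DH5α on Ni-NTA, 100 ng per reaction. Reaction stopped with cold TCA/pyrophosphate, products filter-precipitated and scintillation-counted. Compound tested at 50 µM, activity relative to DMSO control.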

Data set [5] can be described thus: Selectivity index, ratio of CC50 for human HuH5.2 cells to EC50 for Hepatitis C virus subtype 1b. In kind it is toxicity. The note with it: read-out: Ratio CC50/EC50. Put shortly:
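Ratio of CC50 (MTS, 72 h) to EC50 (luciferase replicon read-out), both measured in parallel in Huh 5-2 replicon cells.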

Data set [6] deals with Hepatitis C virus. The data set is described as follows: Inhibition of N-terminal His-tagged recombinant Hepatitis C virus subtype 1b NS5B Cdelta21 RNA dependent RNA polymerase expressed in Escherichia coli by liquid scintillation counting analysis. Put shortly:
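Dose-response with 8–12 concentrations, in duplicate in two independent experiments. IC50 obtained by nonlinear regression, means ± SD.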

For data set [7], the system named is Hepatitis C virus. The data set is described as follows: Inhibition of N-terminal His-tagged recombinant Hepatitis C virus subtype 1b N-terminal His-tagged expressed in Escherichia coli at 50 uM by liquid scintillation counting analysis relative to control. In a few lines:
as §1

The subject of data set [8] is Hepatitis C virus. The data set is described as follows: Inhibition of N-terminal His-tagged recombinant Hepatitis C virus subtype 1b N-terminal His-tagged expressed in Escherichia coli at non-toxic concentration by liquid scintillation counting analysis relative to control. Put shortly: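 Recombinant NS5B genotype 1b (NIH1b) was His-tagged, C-terminally truncated by 21 residues, expressed in E. coli DH5α and purified on Ni-NTA. Products were TCA-precipitated on filters and counted by scintillation relative to the DMSO control. Compounds were screened at 50 µM.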

Data set [9] deals with Hepatitis C virus. The data set is described as follows: Antiviral activity against Hepatitis C virus subtype 1b infected in human Huh-9-13 cells assessed as inhibition of virus-induced cytopathic effect. The class given is functional, organism-based, Hepacivirus hominis. As to conditions: genotype 1b.

A value given as a limit tells only on which side of the number the result lay.

For orientation: CC50 means the concentration at which the toxic effect on the cells reaches its halfway point. Read a high CC50 as better tolerance by the cells. As a reminder, the EC50 is the concentration that produces a half-maximal response. In [1], `CS(=O)(=O)Nc1ccc(NC(=O)c2nn(-c3ccccc3)c3c2NS(=O)(=O)c2ccccc2-3)cc1` displayed a cytotoxic concentration (CC50) greater than 239 µM. Also, in the data set with Hepatitis C virus [2], the concentration for a half-maximal effect (EC50) was 14 µM.
In general, Kd refers to the equilibrium constant for the complex coming apart. A lower Kd goes with higher affinity. In general, inhibition refers to the relative decrease from the control value, in per cent. Usually EC90 stands for the concentration needed for an effect of 90%. In the case of `CS(=O)(=O)Nc1ccc(NC(=O)c2nn(-c3cccc([N+](=O)[O-])c3)c3c2NS(=O)(=O)c2ccccc2-3)cc1`, the Kd in the data set on Hepatitis C virus [3] is 14 µM. This compound also registered a CC50 in [1] greater than 220 µM. In addition, the inhibition at 50 µM in the data set on Hepatitis C virus [4] is 33.7%. Moreover, the selectivity ratio in data set [5] is no less than 1. Besides, in the data set on Hepatitis C virus [2], the half-maximal effective concentration (EC50) was greater than 220 µM and the concentration for an effect of 90% (EC90) is greater than 220 µM.
`CS(=O)(=O)Nc1ccc(NC(=O)c2nn(-c3ccccc3[N+](=O)[O-])c3c2NS(=O)(=O)c2ccccc2-3)cc1` registered a CC50 in data set [1] greater than 220 µM. Besides, the 50% effective concentration (EC50) with Hepatitis C virus [2] was 17.8 µM.
As a reminder, the IC50 is the midpoint of a concentration-inhibition curve. On to `CS(=O)(=O)Nc1ccc(NC(=O)c2nn(-c3ccc([N+](=O)[O-])cc3)c3c2NS(=O)(=O)c2ccccc2-3)cc1`, for which the IC50 in the data set with Hepatitis C virus [6] worked out at 7.7 µM. In addition, the concentration giving a half-maximal response (EC50) in the data set on Hepatitis C virus [2] came to 7.9 µM.
Turning to `CN1c2c(C(=O)Nc3ccc(NS(C)(=O)=O)cc3)nn(-c3cccc(N)c3)c2-c2ccccc2S1(=O)=O`, the inhibition at 50 µM in the data set on Hepatitis C virus [4] and in the data set with Hepatitis C virus [7] was 45.8% throughout. In addition, in the data set with Hepatitis C virus [2], the half-maximal effective concentration (EC50) was determined as 9.2 µM.
Consider `CN1c2c(C(=O)Nc3ccc(NS(C)(=O)=O)cc3)nn(-c3ccccc3N)c2-c2ccccc2S1(=O)=O`, for which the EC50 with Hepatitis C virus [2] was 26 µM.
Same read-out and setting: the result for `CN1c2c(C(=O)Nc3ccc(NS(C)(=O)=O)cc3)nn(-c3ccc(N)cc3)c2-c2ccccc2S1(=O)=O` reads 12 µM.
For the compound `CN1c2c(C(=O)Nc3ccc(N)cc3)nn(-c3cccc(F)c3)c2-c2ccccc2S1(=O)=O`, the inhibition at 50 µM in the data set with Hepatitis C virus [4] and in the data set on Hepatitis C virus [7] was 31.5% in each case. Besides, in the data set with Hepatitis C virus [2], the EC50 is 19 µM.
On to `CN1c2c(C(=O)Oc3ccc(NS(C)(=O)=O)cc3)nn(-c3cccc(F)c3)c2-c2ccccc2S1(=O)=O`, for which the results for the inhibition at 50 µM in the data set with Hepatitis C virus [4] and in the data set with Hepatitis C virus [7] were 21.4% and 21%, respectively. Besides, in the data set with Hepatitis C virus [2], the half-maximal effective concentration (EC50) worked out at 88 µM.
Take `COC(=O)c1nn(-c2cccc(F)c2)c2c1N(C)S(=O)(=O)c1ccccc1-2`: in the data set on Hepatitis C virus [8], the “inhibition (INH)” value worked out at 40%. Further, the inhibition at 50 µM was 10.6% in the data set on Hepatitis C virus [4] and 11% in the data set on Hepatitis C virus [7]. In addition, the 50% effective concentration (EC50) in the data set with Hepatitis C virus [2] worked out at 172 µM.
As for `CN1c2c(C(=O)Nc3ccc(NS(C)(=O)=O)cc3)nn(-c3cccc(F)c3)c2-c2ccccc2S1(=O)=O`, the EC50 with Hepatitis C virus [9] is 3.6 µM; with Hepatitis C virus [2], 7.5 µM.
`CN1c2c(C(=O)Nc3ccc(NS(C)(=O)=O)cc3)nn(-c3ccccc3F)c2-c2ccccc2S1(=O)=O`: the half-maximal effective concentration (EC50) in the data set on Hepatitis C virus [2] turned out to be 6.4 µM.
In the case of `CN1c2c(C(=O)Nc3ccc(NS(C)(=O)=O)cc3)nn(-c3ccc(F)cc3)c2-c2ccccc2S1(=O)=O`, the EC50 in the data set with Hepatitis C virus [2] was 23 µM.
